≈ marks a conversion by molar mass, not a printed value. Calls of active or inactive are those of the source. No cut-off for these calls is given here.
Columns and labels:
Staphylococcus aureus [1] = assay: T>MIC for 4-log drop in count in methicillin-resistant Staphylococcus aureus 33815 in in vitro pharmacokinetic model after 24 hrs using 10^8 CFU/ml inoculum; assay type: functional
Staphylococcus aureus [2] = assay: Antibacterial activity against methicillin-sensitive Staphylococcus aureus; assay type: functional
Staphylococcus aureus [3] = assay: Antibacterial activity against methicillin-resistant Staphylococcus aureus; assay type: functional
Serum = assay: Drug level in human serum at 700 mg; assay type: ADME, cell-free
Staphylococcus aureus [4] = assay: AUBKC (0 to 48 hrs) in methicillin-resistant Staphylococcus aureus 33921 infected in in vitro pharmacokinetic model at 750 mg, iv every 8 hrs using 10^6 CFU/ml inoculum; assay type: functional
In short: (§1)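 Single-compartment dilutional in vitro PK model at 37°C in 10% Mueller-Hinton broth, stirred, flow 132 ml/h. […] Inoculum 10^6 CFU/ml added 45 min before dosing, or 10^8 CFU/ml run overnight. Viable counts with β-lactamase neutralisation. AUBKC by log-linear trapezoidal rule, at least triplicate.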

Staphylococcus aureus [5] = assay: AUBKC (0 to 48 hrs) in methicillin-resistant Staphylococcus aureus 33922 infected in in vitro pharmacokinetic model at 750 mg, iv every 8 hrs using 10^6 CFU/ml inoculum; assay type: functional; in short: as §1
Staphylococcus aureus [6] = assay: AUBKC (0 to 48 hrs) in methicillin-sensitive Staphylococcus aureus 5956 infected in in vitro pharmacokinetic model at 1500 mg, iv every 8 hrs using 10^6 CFU/ml inoculum; assay type: functional; in short: as §1
Staphylococcus aureus [7] = assay: Antibacterial activity against methicillin-resistant Staphylococcus aureus 33922 infected in in vitro pharmacokinetic model assessed as reduction in viable count at 1500 mg, iv every 8 hrs measured after 24 hrs using 10^8 CFU/ml inoculum; assay type: functional
[8] = Plasma protein binding in human; assay type: ADME, cell-free; settings: read-out: PPB
Staphylococcus aureus [9] = assay: Antibacterial activity against methicillin-resistant Staphylococcus aureus 33827 infected in in vitro pharmacokinetic model assessed as reduction in viable count at 1500 mg, iv every 8 hrs measured after 48 hrs using 10^8 CFU/ml inoculum; assay type: functional
In short: (§2)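 Single-compartment dilutional in vitro PK model, 10% Mueller-Hinton broth, 37°C, stirred, dilution 132 ml/h. […] Inoculum 10^6 CFU/ml (added 45 min pre-dose) or 10^8 CFU/ml (run overnight). Viable counts by spiral plating, beta-lactamase neutralization, detection limit 10^2 CFU/ml. At least triplicate.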

Staphylococcus aureus [10] = assay: Antibacterial activity against methicillin-resistant Staphylococcus aureus 33815 infected in in vitro pharmacokinetic model assessed as reduction in viable count at 1500 mg, iv every 8 hrs measured after 48 hrs using 10^8 CFU/ml inoculum; assay type: functional
In short: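 PK model at 37°C in 10% MHB. […] A 0.5 McFarland suspension (1 ml) was added and the model run overnight to reach 10^8 CFU/ml before dosing. Counts were spiral-plated on nutrient agar with β-lactamase. Change in log CFU/ml was measured from time 0; at least triplicate.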

Staphylococcus aureus [11] = assay: Antibacterial activity against methicillin-resistant Staphylococcus aureus 33815 infected in in vitro pharmacokinetic model assessed as time required to 99.9% killing at 750 mg, iv every 8 hrs using 10^8 CFU/ml inoculum; assay type: functional
In short: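 T99 and T99.9 were taken as the times for the count to fall 99% or 99.9% from time 0, using serial viable counts over 48 h. Inoculum was 10^8 CFU/ml, grown overnight in the model before dosing.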

Staphylococcus aureus [12] = assay: AUBKC (0 to 48 hrs) in methicillin-resistant Staphylococcus aureus 33922 infected in in vitro pharmacokinetic model at 750 mg, iv every 8 hrs using 10^8 CFU/ml inoculum; assay type: functional; in short: as §1
Staphylococcus aureus [13] = assay: Antibacterial activity against methicillin-resistant Staphylococcus aureus 33922 assessed as viable count at 2 times of MIC after 24 hrs using 10^6 CFU/ml inoculum; assay type: functional, organism-based
Staphylococcus aureus [14] = assay: T>MIC in methicillin-resistant Staphylococcus aureus 33815 infected in vitro pharmacokinetic model at 750 mg, iv every 8 hrs; assay type: functional
Staphylococcus aureus [15] = assay: Antibacterial activity against methicillin-resistant Staphylococcus aureus 33922 in in vitro pharmacokinetic model assessed as viable count at 4 times of MIC; assay type: functional
Staphylococcus aureus [16] = assay: Antibacterial activity against methicillin-resistant Staphylococcus aureus 33921 in in vitro pharmacokinetic model assessed as viable count at 6 times of MIC; assay type: functional
In short: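 Preexposure population analysis: time-zero model samples plated on nutrient agar without drug and with drug at multiples of the 10% broth MIC. Growth reported as log CFU/ml, detection limit 2 log10.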

Staphylococcus aureus [17] = assay: Antibacterial activity against methicillin-resistant Staphylococcus aureus 33820 in in vitro pharmacokinetic model assessed as viable count at 6 times of MIC; assay type: functional
In short: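 Population analysis before drug exposure (time 0). Model samples were plated on nutrient agar without drug and with tomopenem at 2×, 4× and 6× MIC (10% MHB MIC), and growth was recorded as log CFU/ml. Detection limit 2 log10.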

Staphylococcus aureus [18] = assay: Antibacterial activity against methicillin-resistant Staphylococcus aureus 33921 infected in in vitro pharmacokinetic model assessed as reduction in viable count at 750 mg, iv every 8 hrs measured after 24 hrs using 10^6 CFU/ml inoculum; assay type: functional
Staphylococcus aureus [19] = assay: Antibacterial activity against methicillin-resistant Staphylococcus aureus 33921 infected in in vitro pharmacokinetic model assessed as reduction in viable count at 750 mg, iv every 8 hrs measured after 36 hrs using 10^6 CFU/ml inoculum; assay type: functional
Staphylococcus aureus [20] = assay: Antibacterial activity against methicillin-resistant Staphylococcus aureus 33827 infected in in vitro pharmacokinetic model assessed as reduction in viable count at 750 mg, iv every 8 hrs measured after 36 hrs using 10^6 CFU/ml inoculum; assay type: functional; in short: as §2
Staphylococcus aureus [21] = assay: T>MIC for 2-log drop in count in methicillin-sensitive Staphylococcus aureus 5956 in in vitro pharmacokinetic model after 24 hrs using 10^8 CFU/ml inoculum; assay type: functional
In short: (§3)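 Dose-ranging: 7–13 simulated regimens per strain giving T>MIC of 0–100% (MIC from 10% MHB), at 106 or 10^8 CFU/ml as stated.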

Staphylococcus aureus [22] = assay: T>MIC for 2-log drop in count in methicillin-resistant Staphylococcus aureus 33815 in in vitro pharmacokinetic model after 24 hrs using 10^8 CFU/ml inoculum; assay type: functional
Staphylococcus aureus [23] = assay: T>MIC for 3-log drop in count in methicillin-sensitive Staphylococcus aureus 5956 in in vitro pharmacokinetic model after 24 hrs using 10^8 CFU/ml inoculum; assay type: functional; in short: as §3
Staphylococcus aureus [24] = assay: Antibacterial activity against methicillin-resistant Staphylococcus aureus 33921 infected in in vitro pharmacokinetic model assessed as reduction in viable count at 1500 mg, iv every 8 hrs measured after 24 hrs using 10^6 CFU/ml inoculum; assay type: functional; in short: as §2
Staphylococcus aureus [25] = assay: Antibacterial activity against methicillin-resistant Staphylococcus aureus 33815 infected in in vitro pharmacokinetic model assessed as reduction in viable count at 1500 mg, iv every 8 hrs measured after 48 hrs using 10^6 CFU/ml inoculum; assay type: functional
In short: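 Single-compartment dilutional in vitro PK model, 37°C, stirred, in 10% Mueller-Hinton broth. […] Inoculum 10^6 CFU/ml from a 24-h plate culture was added 45 min before dosing. Viable counts by spiral plating on nutrient agar with β-lactamase neutralization. Log change was taken from time 0; detection limit 10^2 CFU/ml; at least triplicate.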

With `C[C@@H](O)[C@H]1C(=O)N2C(C(=O)O)=C(S[C@H]3C[C@@H](C(=O)N4CC[C@H](NC(=O)CNC(=N)N)C4)N(C)C3)[C@H](C)[C@H]12` [TOMOPENEM] the “fT>MIC” value (Staphylococcus aureus [1]) was 6.5%, the MIC50 (Staphylococcus aureus [2]) was 0.12 µg/mL (≈ 0.223 µM) and the MIC90 (Staphylococcus aureus [2]) was 0.12 µg/mL (≈ 0.223 µM). The MIC50 (Staphylococcus aureus [3]) was 2 µg/mL (≈ 3.72 µM), the MIC90 (Staphylococcus aureus [3]) was 4 µg/mL (≈ 7.44 µM) and the Drug uptake (Serum) was 44 mg/L. It also gave an AUBC (Staphylococcus aureus [4]) of 41 log10CFU/ml.hr, an AUBC (Staphylococcus aureus [5]) of 27.7 log10CFU/ml.hr and an AUBC (Staphylococcus aureus [6]) of 22.7 log10CFU/ml.hr. For the same compound, the log10CFU/ml (Staphylococcus aureus [7]) was 5, the fraction unbound [8] was > 0.9 and the log10CFU/ml (Staphylococcus aureus [9]) was 5.9. It also gave a log10CFU/ml (Staphylococcus aureus [10]) of 3.9, a Time (Staphylococcus aureus [11]) of 24 h and an AUBC (Staphylococcus aureus [12]) of 81.5 log10CFU/ml.hr. For the same compound, the Activity (Staphylococcus aureus [13]) was “inactive”, the “fT>MIC” value (Staphylococcus aureus [14]) was 73% and the log10CFU/ml (Staphylococcus aureus [15]) was 6. For the same compound, the log10CFU/ml (Staphylococcus aureus [16]) was < 2, the log10CFU/ml (Staphylococcus aureus [17]) was <2 and the log10CFU/ml (Staphylococcus aureus [18]) was 4. For the same compound, the log10CFU/ml (Staphylococcus aureus [19]) was 3.9, the log10CFU/ml (Staphylococcus aureus [20]) was 3.7 and the “fT>MIC” value (Staphylococcus aureus [21]) was 7.4%. The “fT>MIC” value (Staphylococcus aureus [22]) was 2%, the “fT>MIC” value (Staphylococcus aureus [23]) was 12.8% and the log10CFU/ml (Staphylococcus aureus [24]) was 4.2. For the same compound, the log10CFU/ml (Staphylococcus aureus [25]) was 4.2.
